Measured values from ChEMBL document CHEMBL3992541, “Combined treatment with zingerone and its novel derivative synergistically inhibits TGF-β1 induced epithelial-mesenchymal transition, migration and invasion of human hepatocellular carcinoma cells” (2017).
Calls of active or inactive are those of the source. No cut-off for these calls is given here.

Tests used:
[1] = molecular target: Mothers against decapentaplegic homolog 2 (Homo sapiens) (UniProt Q15796); assay: Inhibition of TGFbeta1-induced SMAD2 phosphorylation in human SNU182 cells at 20 to 40 uM preincubated for 2 hrs followed by TGFbeta1 addition measured after 48 hrs in presence of (E)-1-(9-Ethyl-9H-carbazol-3-yl)-5-(4-hydroxy-3-methoxyphenyl)pent-1-en-3-one by Western blot method; assay type: cell-based
Outline: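 SNU182 cells given the mixture (20 and 40 µM) for 2 h, then TGF-β1 5 ng/ml for 48 h. Smad2/3 phosphorylation by Western blot, with total Smad2/3 as loading control.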

Homo sapiens [2] = organism: Homo sapiens; assay: Inhibition of TGFbeta1-induced NF-kB nuclear translocation in human SNU182 cells preincubated for 2 hrs followed by TGFbeta1 addition measured after 12 hrs in presence of (E)-1-(9-Ethyl-9H-carbazol-3-yl)-5-(4-hydroxy-3-methoxyphenyl)pent-1-en-3-one by Western blot method; assay type: cell-based
Outline: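 Mixture added to SNU182 cells for 2 h before TGF-β1 for 12 h. Cytosolic and nuclear fractions analysed by Western blot for NF-κB, with COX4 as cytosolic and Lamin B1 as nuclear marker.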

SNU-182 [3] = assay: (§1) Inhibition of TGFbeta1-induced epithelial-mesenchymal transition in human SNU182 cells assessed as reduction in MMP2 mRNA expression preincubated for 2 hrs followed by TGFbeta1 addition measured after 48 hrs in presence of (E)-1-(9-Ethyl-9H-carbazol-3-yl)-5-(4-hydroxy-3-methoxyphenyl)pent-1-en-3-one by qRT-PCR method; assay type: functional, cell-based
Outline: (§2)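 SNU182 cells pretreated 2 h with single agents (12.5 or 40 µM) or the mixture (20 or 40 µM), then TGF-β 5 ng/ml for 48 h. MMP-2 and MMP-9 mRNA measured by RT-PCR with densitometry and by qRT-PCR, fold change by the 2^-ΔΔCt method. Mean±SD of triplicates.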

SNU-182 [4] = assay: as §1, with “upregulation of Snail” for “MMP2 mRNA”, “Western blot” for “qRT-PCR”; assay type: functional, cell-based
Outline: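 SNU182 cells pretreated 2 h with single agents (12.5 or 40 µM) or the mixture (20 and 40 µM), then stimulated with TGF-β1 5 ng/ml for 48 h. E-cadherin and Snail protein detected by Western blot, with GAPDH as loading control.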

SNU-182 [5] = assay: as §1, with “upregulation of N-cadherin” for “MMP2 mRNA”, “Western blot” for “qRT-PCR”; assay type: functional, cell-based
Outline: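 Pretreatment of SNU182 cells with the mixture at 20 and 40 µM for 2 h in serum-free medium, followed by TGF-β1 5 ng/ml for 48 h. N-cadherin and Snail detected by Western blot against GAPDH.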

[6] = molecular target: Transcription factor Jun (Homo sapiens) (UniProt P05412); assay: Inhibition of TGFbeta1-induced AP-1 binding activity in human SNU182 cells at 20 to 40 uM measured after 48 hrs in presence of (E)-1-(9-Ethyl-9H-carbazol-3-yl)-5-(4-hydroxy-3-methoxyphenyl)pent-1-en-3-one by luciferase reporter gene assay; assay type: cell-based
Outline: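 SNU182 transfected with pGL4.44-AP-1-RE-Luc or empty pGL4.44, pretreated with the mixture (20 and 40 µM), then stimulated with TGF-β1 or DMSO. Luciferase reporter activity read. Mean±SD of triplicates.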

SNU-182 [7] = assay: as §1, with “MMP9” for “MMP2”; assay type: functional, cell-based; outline: as §2
SNU-182 [8] = assay: Inhibition of TGFbeta1-induced migration in human SNU182 cells at 40 uM measured after 48 hrs in presence of (E)-1-(9-Ethyl-9H-carbazol-3-yl)-5-(4-hydroxy-3-methoxyphenyl)pent-1-en-3-one by wound healing assay; assay type: functional, cell-based
Outline: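 Wound healing: SNU182 monolayers at about 90% confluence scratched with a pipette tip and washed. Medium with TGF-β1, with or without 40 µM mixture, then added. Wound imaged at 0 and 48 h; relative motility from cell surface area. Mean±SD of triplicates.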

SNU-182 [9] = assay: Growth inhibition of human SNU182 cells assessed as cell growth at 50 uM after 48 hrs by CCK8 assay relative to control; assay type: functional; details: SNU-182, 48 h, read-out: Activity
SNU-182 [10] = assay: Growth inhibition of human SNU182 cells after 48 hrs by CCK8 assay; assay type: functional, cell-based
SNU-182 [11] = assay: Inhibition of TGFbeta1-induced epithelial-mesenchymal transition in human SNU182 cells assessed as reduction in MMP2 mRNA expression preincubated for 2 hrs followed by TGFbeta1 addition measured after 48 hrs in presence of zingerone by qRT-PCR method; assay type: functional, cell-based; outline: as §2
SNU-182 [12] = assay: Inhibition of TGFbeta1-induced epithelial-mesenchymal transition in human SNU182 cells assessed as reduction in MMP2 mRNA expression at 12.5 uM preincubated for 2 hrs followed by TGFbeta1 addition measured after 48 hrs by qRT-PCR method; assay type: functional, cell-based; outline: as §2
[13] = molecular target: T1, NF-kappa-B inhibitor alpha (Homo sapiens) (UniProt P25963); assay: Inhibition of TGFbeta1-induced IkB-alpha phosphorylation in human SNU182 cells at 20 to 40 uM preincubated for 2 hrs followed by TGFbeta1 addition measured after 120 mins in presence of zingerone by Western blot method; assay type: cell-based
T1 sequence (whole entry): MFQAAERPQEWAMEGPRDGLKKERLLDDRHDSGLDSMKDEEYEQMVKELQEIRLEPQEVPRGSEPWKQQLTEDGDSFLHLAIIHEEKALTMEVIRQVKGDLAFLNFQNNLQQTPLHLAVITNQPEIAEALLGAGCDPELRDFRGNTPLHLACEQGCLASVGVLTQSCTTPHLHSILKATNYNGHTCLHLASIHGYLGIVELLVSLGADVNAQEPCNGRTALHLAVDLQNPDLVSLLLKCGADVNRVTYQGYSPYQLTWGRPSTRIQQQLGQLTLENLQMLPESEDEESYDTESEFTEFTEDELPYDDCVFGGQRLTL
Outline: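 SNU182 cells pretreated with the mixture (20 and 40 µM) for 2 h, then exposed to TGF-β1 for 120 min. IκB protein assessed by Western blot, with GAPDH loading control.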

Homo sapiens [14] = organism: Homo sapiens; assay: Inhibition of TGFbeta1-induced NF-kB binding activity in human SNU182 cells at 20 to 40 uM measured after 48 hrs in presence of zingerone by luciferase reporter gene assay; assay type: cell-based
Outline: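 Cells transfected with pGL4.32-NF-κB-RE-Luc or empty pGL4.32, then treated with the mixture and/or TGF-β1. Luciferase reporter activity read. Mean±SD of triplicates.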

SNU-182 [15] = assay: Inhibition of TGFbeta1-induced epithelial-mesenchymal transition in human SNU182 cells assessed as reduction in MMP9 activity measured after 48 hrs in presence of zingerone by gelatin zymography assay; assay type: functional, cell-based
Outline: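 Cells serum-starved overnight in 0.2% FBS medium, then left untreated or given TGF-β 5 ng/ml and/or the mixture for 48 h. MMP-2 and MMP-9 activity in conditioned medium determined by gelatin zymography.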

Transcription factor Jun (Homo sapiens), sequence (P05412 whole entry): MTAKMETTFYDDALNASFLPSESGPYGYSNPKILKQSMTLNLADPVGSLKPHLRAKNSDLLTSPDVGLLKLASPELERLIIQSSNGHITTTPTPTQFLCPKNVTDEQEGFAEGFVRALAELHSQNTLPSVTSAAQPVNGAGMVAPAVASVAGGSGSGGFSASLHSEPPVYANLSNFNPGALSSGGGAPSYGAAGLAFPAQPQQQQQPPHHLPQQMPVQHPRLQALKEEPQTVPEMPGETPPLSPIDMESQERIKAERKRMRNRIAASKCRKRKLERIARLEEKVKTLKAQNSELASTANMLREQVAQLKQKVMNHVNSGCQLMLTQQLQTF
Mothers against decapentaplegic homolog 2 (Homo sapiens), sequence (Q15796 whole entry): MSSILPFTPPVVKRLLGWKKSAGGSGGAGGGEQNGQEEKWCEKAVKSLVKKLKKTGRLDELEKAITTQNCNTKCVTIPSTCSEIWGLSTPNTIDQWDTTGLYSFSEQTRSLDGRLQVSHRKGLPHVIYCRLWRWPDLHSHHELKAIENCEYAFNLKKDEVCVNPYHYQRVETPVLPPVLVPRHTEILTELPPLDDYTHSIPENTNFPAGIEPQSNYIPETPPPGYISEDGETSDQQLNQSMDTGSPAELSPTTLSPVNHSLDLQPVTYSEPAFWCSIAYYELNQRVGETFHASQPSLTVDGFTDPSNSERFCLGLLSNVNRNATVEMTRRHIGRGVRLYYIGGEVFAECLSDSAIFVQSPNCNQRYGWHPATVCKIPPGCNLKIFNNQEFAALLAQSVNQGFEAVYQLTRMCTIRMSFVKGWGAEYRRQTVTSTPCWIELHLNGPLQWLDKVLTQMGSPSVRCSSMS

Row | SMILES | inhibition [1] | inhibition (Homo sapiens [2]) | inhibition (SNU-182 [3]) | inhibition (SNU-182 [4]) | inhibition (SNU-182 [5]) | inhibition [6] | inhibition (SNU-182 [7]) | inhibition (SNU-182 [8]) | growth at 50 µM (SNU-182 [9]) [%] | growth inhibition (GI) (SNU-182 [10]) | inhibition (SNU-182 [11]) | inhibition (SNU-182 [12]) | inhibition [13] | inhibition (Homo sapiens [14]) | inhibition (SNU-182 [15])
1 | COc1cc(CCC(C)=O)ccc1O | Active | Dose-dependent effect | Dose-dependent effect | Dose-dependent effect | Dose-dependent effect | Active | Dose-dependent effect | Active | – | – | – | – | – | – | –
2 | CCn1c2ccccc2c2cc(/C=C/C(=O)CCc3ccc(O)c(OC)c3)ccc21 | – | – | – | – | – | – | – | – | 40 | Dose-dependent effect | Dose-dependent effect | inactive | Active | Active | Active
